# GAA850 FXN act – increases GAA850 frataxin promoter reporter activity. HEK293 lucGAA850 FXN promoter luciferase reporter, 24 h; percent of 10 µM SAHA response. activation, % at 6 µM. 360,000 tested, 0.56% active. AID 540364;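 active = activation above the average of all compounds screened plus 3 SD, cutoff fixed separately per campaign, cut at about 7.5% in these data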;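 also: 0% = DMSO wells and 100% = 10 µM SAHA wells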
# Calb FLC – C. albicans growth modulation with fluconazole | 300,000 tested, 0.57% active | growth inhibition, % (no concentration beside the values) | C. albicans CaCi-2 + fluconazole, Alamar Blue growth, 48 h;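 active = growth inhibition above about 58% in most replicates, limit read from the data, passing the limit was not always enough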;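 also: all wells also contain fluconazole at 8 µg/ml as a sub-toxic cotreatment; 0% = median of DMSO wells and 100% = median of geldanamycin control wells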
# Neddyl block – blocks human cullin neddylation. P61081+Q13564. TR-FRET cullin neddylation, biochemical. inhibition, % at 25 µM. 360,000 tested, 0.58% active. AID 651699; in the data active = inhibition above about 36%
# HIF activator – HIF pathway transcriptional activation | 300,000 tested, 0.32% active | activation, % at 7.5 µM (by protocol) | U2OS HRE-luciferase reporter, luminescence; normalized: DMSO 0%, desferrioxamine 100%;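 active = mean activation of at least 10% of the iron chelator positive control signal, with at least half of replicates also reaching 10%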
# procasp7 counter – activates human procaspase-7, counter-screen for procaspase-3 activators; 330,000 tested, 0.093% active; P55210; recombinant procaspase-7, Ac-DEVD-pNA absorbance 405 nm; D23A/D198A/D206A triple mutant, cannot self-cleave; scale: DMSO 0, 5 µM enzyme 100; activation, % at 8.5 µM;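 active = percent activation above the screen-wide mean plus 3 SD, cut at about 25% in these data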
#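 Replicates: singlicate. Assay system: Procaspase-7 triple mutant (PC-7 D3A). Signal: 405 nm absorbance of p-nitroaniline. Times: 1 h preincubation, 2 h reaction. Buffer or medium: Zinc-free HEPES pH 7.4 with 300 mM NaCl, 0.01% Triton X-100. Also added: DEVD-pNA substrate. Benchmarks: DMSO wells as 0%, DMSO with 5 µM added PC-7 as 100%.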
# proCasp3 act – activates human procaspase-3; recombinant procaspase-3 D3A, Ac-DEVD-pNA absorbance 405 nm; activation, % at 8.5 µM; 330,000 tested, 0.11% active; AID 463141;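 active = activation above the mean of all tested compounds plus 3 SD, cut at about 21% in these data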;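 also: 0% = DMSO alone and 100% = DMSO wells spiked with extra 5 µM PC-3 D3A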
# Target sequence (P42574 whole entry D9A/D28A/D175A): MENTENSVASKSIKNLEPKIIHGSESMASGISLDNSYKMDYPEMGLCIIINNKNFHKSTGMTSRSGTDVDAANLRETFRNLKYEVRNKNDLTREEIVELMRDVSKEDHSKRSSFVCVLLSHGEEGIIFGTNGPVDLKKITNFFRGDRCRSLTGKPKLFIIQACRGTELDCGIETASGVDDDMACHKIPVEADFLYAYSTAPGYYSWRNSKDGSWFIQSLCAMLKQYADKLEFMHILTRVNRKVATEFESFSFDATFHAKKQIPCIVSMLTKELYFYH
#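 Test system: Procaspase-3 D3A mutant; medium: Zinc-free HEPES/NaCl buffer with 0.01% Triton X-100 at pH 7.4; reagent: DEVD-pNA substrate; doses: one concentration, 8.5 µM nominal, 0.8% DMSO; times: 1 h preincubation plus 2 h reaction at 25 °C; signal: Epi-absorbance at 405 nm of released p-nitroaniline, 0 and 120 min; replicates: singlicate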
# GAA30 FXN cntr – counter-screen for GAA850 frataxin promoter activators: GAA30 promoter activation; shares compounds with GAA850 FXN act; HEK293 lucGAA30 FXN promoter luciferase, 24 h; DMSO = 0%, 5 µM ipriflavone = 100%; activation, % at 6 µM; 1,900 tested, 66% active; AID 588350;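 active = mean activation above the mean of solvent-only control wells plus 3 SD, cut at about 22% in these data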;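 also: counterscreen of GAA850 promoter hits where activity marks nonselective or luminescence artifacts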
# FXN GAA850 conf – GAA850 FXN promoter activation confirmation | shares compounds with GAA850 FXN act | HEK293 lucGAA850 FXN promoter luciferase reporter, 24 h; 100% = activation by SAHA | activation, % at 6 µM | 1,900 tested, 86% active | AID 588351;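 active = mean activation above a set limit taken from the primary screen, cut at about 8% in these data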;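 also: 0% = DMSO wells and 100% = 10 µM SAHA wells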
# Active calls of the source: *; nt = not tested or not shown. In the library only some 1.9% were active in any assay of this set; here they are far more common.
SMILES,GAA850 FXN act,Calb FLC,Neddyl block,HIF activator,procasp7 counter,proCasp3 act,GAA30 FXN cntr,FXN GAA850 conf
CCN1C[C@@H]2[C@@H]3C(=O)N(C)C(=O)[C@@H]3[C@](Cc3ccccc3)(C1=O)N2C(=O)c1ccc(C(C)(C)C)cc1,0,nt,-5,nt,nt,nt,nt,nt
Cc1ccc(NC(=O)NCc2ccccn2)cc1,2,-3,4,0,-3,-2,nt,nt
CC(C)(C)n1nnnc1C(c1ccc(C(F)(F)F)cc1)N(Cc1ccccc1)Cc1ccco1 (stereo not drawn),0,19,-6,0,14,-2,nt,nt
NNc1ccc(Cl)c(C(=O)O)c1,8.7*,1,4,0,1,-4,81*,23*
CC(=O)OC[C@@H]1CN(Cc2ccccc2)C[C@H](n2cnc3c(NCc4ccc(F)cc4)ncnc32)O1,-2,nt,-3,nt,nt,nt,nt,nt
COC(=O)c1c(NC(=O)CN2CCC3(O)CCCCC3C2c2ccc(OC)cc2OC)sc(C)c1C (stereo not drawn),10*,10,0,0,-38,-18,26*,5
COCCCNC(=O)c1ccc2nc([C@@H]3O[C@H](CO)[C@H](O)[C@H](O)[C@H]3O)[nH]c2c1,-1,nt,7,nt,nt,nt,nt,nt
O=C(O)c1ccc(N=Nc2c(O)[nH]c3ccc(Br)cc23)cc1,4,37,-10,6,2,1,nt,nt
CC(Oc1cc2oc(=O)cc(-c3ccccc3)c2cc1Cl)C(=O)NCC1CCC(C(=O)O)CC1 (stereo not drawn),11*,-1,5,0,5,4,20,8.8*
Cc1ccc(F)c(S(=O)(=O)NC(=O)C2(C)CCN2C(=O)CC2CCCCC2)c1 (stereo not drawn),1,nt,2,nt,nt,nt,nt,nt
COc1cccc(CN(C)C(=O)Cn2cc(C)c(=O)[nH]c2=O)c1,-1,nt,3,nt,nt,nt,nt,nt
CC[C@@]12C(=O)N(c3cccc(Br)c3)C(=O)N1[C@H](c1ccc(Cl)cc1)[C@@H]1C(=O)N(C3CCCCC3)C(=O)[C@@H]12,11*,-6,5,0,-2,9,6,15*
O=c1[nH]nc(CNc2ccc(OC(F)(F)F)cc2)c2ccccc12,9.0*,29,-14,0,5,8,40*,20*
COc1ccccc1NC(=O)Cn1nnc(C(=O)NCc2ccc3c(c2)OCO3)c1N,-1,-1,3,0,8,0,nt,nt
Cc1cc(C(=O)COC(=O)c2nccnc2N)c(C)n1C,9.1*,1,22,1,7,-4,104*,32*
NC(=O)NOCc1ccc(Cl)cc1Cl,6,-7,4,0,7,9,nt,nt
Cn1c2ccccc2c(=O)c2ccc(NCc3ccc4c(c3)OCO4)cc21,11*,nt,nt,nt,nt,nt,71*,27*
COc1cc(CNc2ccc3[nH]c(=O)[nH]c3c2)ccc1OCc1ccc(C)cc1,9.0*,-4,13,4,nt,nt,74*,30*
O=[N+]([O-])c1cc(/C=N\O)ccc1Oc1ccc(F)cc1,9.4*,1,-25,1,2,2,51*,25*
COc1ccc(-c2cnc3c(NC(C)=O)cc(-c4ccsc4)cn23)cc1OC,3,nt,nt,nt,nt,nt,nt,nt
Cc1ccc(SCc2ccc(C(=O)N3CCCC3)cc2)cc1,3,-19,5,3,-4,-2,nt,nt
O=C(N/N=C/C(Br)=C/c1ccccc1)c1cnccn1,8.9*,-6,-21,3,5,7,107*,39*

# High-throughput results: PubChem, several laboratories
